This note sets out measurements from ChEMBL document CHEMBL3244057, “Diazepines. 5. Synthesis and biological action of 6-phenyl-4H-pyrrolo[1,2-a][1,4]benzodiazepines” (J Med Chem, 1978).

Data set [1] deals with Mus musculus. Description: Toxicity in po dosed ddY mouse assessed as motor incoordination by rotarod test. Format: organism-based. Particulars: in vivo. Put shortly: (§1)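 Male ddY mice (18–24 g) were dosed orally with compound suspended in 5% arabic gum, six mice per dose. Three or four doses were chosen from 100, 30, 10, 3, 1, 0.3 and 0.1 mg/kg. ED50 was calculated by the Litchfield-Wilcoxon method. Muscle relaxation was scored on an inclined wooden board, and fighting was induced by electrofootshock.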
A general note: The rotarod test checks motor coordination on a turning rod.

Data set [2] relates to Mus musculus. Description: Induction of sedative activity in po dosed ddY mouse assessed as potentiation of thiopental-induced response. Format: functional. Put shortly:
as §1

The subject of data set [3] is Mus musculus. Description: Anticonvulsant activity in po dosed ddY mouse assessed as reduction of pentylenetetrazole-induced seizure. Format: functional. Put shortly:
as §1

Data set [4] can be described thus: Acute toxicity in po dosed ddY mouse assessed as mortality measured for 2 weeks. Particulars: in vivo. The class given is organism-based. The method, boiled down:
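Male ddY mice (18–24 g) were dosed orally with compound suspended in 5% arabic gum. Groups of four received 1000 or 2000 mg/kg, and a group of eight received 3000 mg/kg. Deaths were recorded over a 2-week observation period.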

Data set [5] can be described thus: Ratio of compound ED50 to diazepam ED50 for toxicity in po dosed ddY mouse assessed as motor incoordination. The class given is organism-based. Conditions: in vivo, read-out: Ratio ED50.
The test system of data set [6] is Mus musculus. Description: Muscle relaxant activity in po dosed ddY mouse. The class given is functional. Put shortly:
as §1

For data set [7], the system named is Mus musculus. Description: Anticonvulsant activity in po dosed ddY mouse assessed as reduction of maximal electroshock-induced seizure. The class given is functional. In general terms: In the maximal electroshock model the usual endpoint is tonic extension of the hind limbs.
The test system of data set [8] is Mus musculus. Description: Taming activity in po dosed electrofootshock-induced fighting ddY mouse. Format: functional. The method, boiled down: as §1

Some results are limits rather than exact numbers.

Take `CCc1cc2n(c1C)-c1ccc(Cl)cc1C(c1c(F)cccc1F)=NC2`: the ED50 was > 100 mg/kg in the data set with Mus musculus [1], 3 mg/kg with Mus musculus [2] and 16.6 mg/kg in the data set on Mus musculus [3].
For `Cc1cc(C)n2c1CN=C(c1ccccc1Cl)c1cc(Cl)ccc1-2`, the ED50 stood at 15.5 mg/kg with Mus musculus [1], 0.34 mg/kg in the data set with Mus musculus [2] and 1.4 mg/kg in the data set on Mus musculus [3]. For the same compound, the LD50 at 336 h in data set [4] was determined as 930 mg/kg. The selectivity ratio in data set [5] was 2.
On to `CN1C(=O)CN=C(c2ccccc2)c2cc(Cl)ccc21` [DIAZEPAM], for which the ED50 with Mus musculus [6] amounted to 0.6 mg/kg; with Mus musculus [1], 5.4 mg/kg; in the data set on Mus musculus [2], 0.3 mg/kg; in the data set with Mus musculus [3] it was 0.6 mg/kg.
For the compound `Cc1cc2n(c1C)-c1ccc(Cl)cc1C(c1ccccc1F)=NC2`, the results for the ED50 with Mus musculus [1] and in the data set on Mus musculus [2] were > 100 mg/kg and 8 mg/kg, respectively.
For `Cc1cc2n(c1C)-c1ccc(Cl)cc1C(c1ccccc1)=NC2` the same measures were > 100 mg/kg and 21 mg/kg.
In the same order, the values of `CCc1cc2n(c1C)-c1ccc(Cl)cc1C(c1ccccc1Cl)=NC2` are 16.2 mg/kg and 0.6 mg/kg.
For `CCc1cc2n(c1C)-c1ccc(Cl)cc1C(c1ccccc1F)=NC2` the same measures were > 100 mg/kg and 2.2 mg/kg.
On to `Cc1cc(C)n2c1CN=C(c1c(F)cccc1F)c1cc(Cl)ccc1-2`, for which the ED50 in the data set with Mus musculus [6] is 6.4 mg/kg; in the data set on Mus musculus [1], 16.2 mg/kg; in the data set with Mus musculus [2], 0.7 mg/kg.
For the compound `Clc1ccc2c(c1)C(c1ccccc1)=NCc1cccn1-2`, the ED50 in the data set on Mus musculus [1] was > 100 mg/kg; with Mus musculus [2] it was 44 mg/kg.
In the case of `Cc1cc2n(c1C)-c1ccccc1C(c1ccccc1)=NC2`, the ED50 in the data set with Mus musculus [7] was > 100 mg/kg; in the data set on Mus musculus [6], > 100 mg/kg; with Mus musculus [1] it was > 100 mg/kg; in the data set on Mus musculus [2], > 30 mg/kg; in the data set with Mus musculus [3] it was > 100 mg/kg; with Mus musculus [8], > 100 mg/kg.
For the compound `Cc1ccc2n1-c1ccc([N+](=O)[O-])cc1C(c1ccccc1)=NC2`, the ED50 with Mus musculus [7] was > 100 mg/kg; with Mus musculus [6], > 100 mg/kg; in the data set on Mus musculus [1] it was > 100 mg/kg; in the data set with Mus musculus [2], 5.8 mg/kg; in the data set on Mus musculus [3], ≥ 100 mg/kg; in the data set on Mus musculus [8], > 100 mg/kg.
As for `Cc1cc2n(c1C)-c1ccc(Cl)cc1C(c1ccccc1Cl)=NC2`, the ED50 in the data set on Mus musculus [1] came to 40 mg/kg; with Mus musculus [2] it was 2.6 mg/kg.
As to `Cc1ccc2n1-c1ccc(Cl)cc1C(c1ccccc1)=NC2`, the ED50 in the data set on Mus musculus [7] is > 100 mg/kg; in the data set on Mus musculus [6] it was > 100 mg/kg; in the data set on Mus musculus [1], > 100 mg/kg; in the data set on Mus musculus [2], 46 mg/kg; in the data set on Mus musculus [3], 100 mg/kg; in the data set with Mus musculus [8], > 100 mg/kg.
With `Fc1ccccc1C1=NCc2cccn2-c2ccc(Cl)cc21`, the ED50 in the data set on Mus musculus [7] was > 100 mg/kg; in the data set with Mus musculus [6] it was > 100 mg/kg; with Mus musculus [1], > 100 mg/kg; in the data set with Mus musculus [2] it was 5.2 mg/kg; with Mus musculus [3], 100 mg/kg; in the data set on Mus musculus [8], 39 mg/kg.
In the case of `Cc1ccc2n1-c1ccc(Cl)cc1C(c1ccccc1F)=NC2`, the 50% effective dose (ED50) in the data set on Mus musculus [1] was > 100 mg/kg; in the data set with Mus musculus [2], 6.9 mg/kg.
In the case of `Cc1cc(C)n2c1CN=C(c1ccccc1F)c1cc(Cl)ccc1-2`, the ED50 is 20.5 mg/kg in the data set on Mus musculus [6], > 30 mg/kg in the data set on Mus musculus [1] and 2.4 mg/kg with Mus musculus [2].
In the case of `Cc1ccc2n1-c1ccc(Cl)cc1C(c1ccccc1Cl)=NC2`, the values for the ED50 with Mus musculus [1] and in the data set with Mus musculus [2] were 100 mg/kg and 2.8 mg/kg, respectively.
In the same order, the values of `Clc1ccc2c(c1)C(c1ccccc1Cl)=NCc1cccn1-2` are > 100 mg/kg and 18 mg/kg.
Turning to `Cc1ccc2n1-c1ccccc1C(c1ccccc1)=NC2`, the ED50 is > 100 mg/kg in the data set with Mus musculus [7]; > 100 mg/kg with Mus musculus [6]; > 100 mg/kg in the data set on Mus musculus [1]; 22 mg/kg with Mus musculus [2]; > 100 mg/kg in the data set on Mus musculus [3]; > 100 mg/kg in the data set on Mus musculus [8].

By ED50 is commonly meant the dose at which the effect has come halfway, by size or by number of responders. What is called LD50 is the dose at which mortality reaches 50%.
